Assay results as given in ChEMBL document CHEMBL4382240, “Discovery of novel 2,5-dihydroxyterephthalamide derivatives as multifunctional agents for the treatment of Alzheimer's disease” (Bioorg Med Chem, 2018).
Calls of active or inactive are those of the source. No cut-off for these calls is given here.

Legend:
Butyrylcholinesterase = Butyrylcholinesterase (Rattus norvegicus, UniProt Q9JKC1); assay: Inhibition of rat serum BuChE using butyrylthiocholine iodide as substrate after 15 mins by Ellman's method; assay type: ADME
Chain of Butyrylcholinesterase (Q9JKC1 whole entry): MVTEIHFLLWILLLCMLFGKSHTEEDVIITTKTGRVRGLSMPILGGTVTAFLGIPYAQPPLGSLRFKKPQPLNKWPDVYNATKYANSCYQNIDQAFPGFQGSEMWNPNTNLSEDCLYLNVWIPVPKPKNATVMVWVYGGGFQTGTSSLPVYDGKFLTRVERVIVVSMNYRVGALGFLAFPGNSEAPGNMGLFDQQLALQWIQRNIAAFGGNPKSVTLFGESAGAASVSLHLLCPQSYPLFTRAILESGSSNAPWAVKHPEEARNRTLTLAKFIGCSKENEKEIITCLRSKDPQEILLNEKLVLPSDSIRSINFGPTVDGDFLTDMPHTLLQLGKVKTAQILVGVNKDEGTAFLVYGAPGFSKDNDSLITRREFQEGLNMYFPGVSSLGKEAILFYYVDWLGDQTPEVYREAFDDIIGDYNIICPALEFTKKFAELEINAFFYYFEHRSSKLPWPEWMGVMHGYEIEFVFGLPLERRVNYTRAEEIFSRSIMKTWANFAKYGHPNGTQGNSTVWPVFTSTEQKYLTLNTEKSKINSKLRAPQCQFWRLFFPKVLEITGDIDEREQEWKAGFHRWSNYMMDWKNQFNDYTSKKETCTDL

[1] = Antioxidant activity assessed as trolox equivalent of APPH-induced radical scavenging activity at 5 uM preincubated for 15 mins followed by AAPH addition measured every minute for 90 mins by ORAC fluorescein assay; assay type: functional
Procedure, shortened: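 ORAC-FL in 75 mM phosphate buffer, pH 7.4. Fluorescein (150 nM final) and sample (tested at 1–10 µM) incubated 15 min at 37 °C. AAPH (12 mM final) then added, and fluorescence (ex 485/em 535 nm) read every minute for 90 min. Trolox standard 1–8 µM; result expressed as µM Trolox equivalent per µM compound. Duplicate wells; three independent experiments.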

[2] = Anti-inflammatory activity in […] cells assessed as inhibition of LPS-stimulated NO release at 10 uM preincubated for 30 mins followed by LPS stimulation and measured after 24 hrs by Griess reagent based assay relative to control; assay type: functional; conditions: BV-2
Procedure, shortened: (§1)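 BV-2 cells cultured 24 h in DMEM (10% FBS, glutamine, pyruvate, pen/strep) at 37 °C, 5% CO2. Compound (DMSO stock diluted in PBS) added 30 min before LPS (1.0 µg/mL), then 24 h. Nitrite in supernatant measured by Griess reagent for 10 min at room temperature, A540, against a NaNO2 standard curve. Triplicate wells; mean ± SD of three independent experiments.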

[3] = Cytotoxicity against […] cells assessed as decrease in cell viability up to 10 uM measured after 24 hrs by MTT assay; assay type: cell-based
Procedure, shortened: (§2)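 BV-2 cells grown 24 h, then treated with compound (0.5, 2.5, 10.0 µM) for 30 min, with or without LPS (1.0 µg/mL), for a further 24 h. MTT (5 mg/mL) added for 4 h, formazan dissolved in DMSO, A490 read. Viability given as percent of untreated cells. Triplicate wells; three independent experiments.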

[4] = Inhibition of Cu2+ induced human amyloid beta (1 to 42) aggregation at 25 uM after 24 hrs by Thioflavin T based fluorometric assay relative to control
Procedure, shortened: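 Aβ1-42 (25 µM) and Cu2+ (25 µM) in HEPES buffer (20 mM, pH 6.6, 150 mM NaCl), with or without compound (25 µM final), incubated 24 h at 37 °C. ThT (5 µM) in glycine-NaOH, pH 8.5, added and fluorescence read. Triplicate; three independent experiments.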

Acetylcholinesterase [5] = target: T1, Acetylcholinesterase (Rattus norvegicus, UniProt P37136); assay: Inhibition of rat cortex AChE using acetylthiocholine iodide as substrate after 15 mins by Ellman's method
T1 sequence (P37136 whole entry): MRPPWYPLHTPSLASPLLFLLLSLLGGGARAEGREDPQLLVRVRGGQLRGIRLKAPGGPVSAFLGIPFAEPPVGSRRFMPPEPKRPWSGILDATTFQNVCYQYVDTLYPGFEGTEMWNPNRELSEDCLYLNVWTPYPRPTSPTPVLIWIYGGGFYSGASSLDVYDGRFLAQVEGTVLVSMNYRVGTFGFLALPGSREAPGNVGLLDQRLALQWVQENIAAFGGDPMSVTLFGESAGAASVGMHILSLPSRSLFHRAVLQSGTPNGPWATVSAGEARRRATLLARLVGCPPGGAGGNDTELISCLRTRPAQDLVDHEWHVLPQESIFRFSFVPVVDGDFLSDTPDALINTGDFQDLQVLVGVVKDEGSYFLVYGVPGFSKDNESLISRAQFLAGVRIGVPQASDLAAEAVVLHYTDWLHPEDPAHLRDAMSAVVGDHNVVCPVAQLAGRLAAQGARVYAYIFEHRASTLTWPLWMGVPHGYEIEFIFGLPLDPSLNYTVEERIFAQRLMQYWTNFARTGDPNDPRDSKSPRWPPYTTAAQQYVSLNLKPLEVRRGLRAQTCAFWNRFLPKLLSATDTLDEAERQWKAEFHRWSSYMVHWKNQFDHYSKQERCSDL

Acetylcholinesterase [6] = target: Acetylcholinesterase (Electrophorus electricus, UniProt O42275); assay: Inhibition of electric eel AChE using acetylthiocholine iodide as substrate after 15 mins by Ellman's method
Chain of Acetylcholinesterase (Electrophorus electricus, UniProt O42275) (O42275 whole entry): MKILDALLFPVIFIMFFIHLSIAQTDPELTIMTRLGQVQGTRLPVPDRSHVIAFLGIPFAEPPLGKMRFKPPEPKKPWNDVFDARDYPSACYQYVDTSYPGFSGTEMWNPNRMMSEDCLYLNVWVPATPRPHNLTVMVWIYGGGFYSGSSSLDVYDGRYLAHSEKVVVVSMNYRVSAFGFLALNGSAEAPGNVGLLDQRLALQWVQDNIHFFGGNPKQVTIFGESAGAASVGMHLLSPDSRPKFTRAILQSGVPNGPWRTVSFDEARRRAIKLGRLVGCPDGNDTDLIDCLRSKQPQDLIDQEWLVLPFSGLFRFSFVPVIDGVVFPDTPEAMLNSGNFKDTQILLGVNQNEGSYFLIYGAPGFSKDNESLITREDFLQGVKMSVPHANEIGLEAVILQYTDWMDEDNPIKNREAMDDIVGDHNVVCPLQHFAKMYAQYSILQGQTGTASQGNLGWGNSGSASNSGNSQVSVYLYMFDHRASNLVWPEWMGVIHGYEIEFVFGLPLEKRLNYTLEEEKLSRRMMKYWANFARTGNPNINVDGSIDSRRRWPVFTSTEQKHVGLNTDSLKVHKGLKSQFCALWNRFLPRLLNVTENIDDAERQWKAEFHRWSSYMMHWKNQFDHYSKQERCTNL

[7] = Cytotoxicity against […] cells assessed as decrease in cell viability up to 10 uM preincubated for 30 mins followed by LPS stimulation and measured after 24 hrs by MTT assay; assay type: cell-based; procedure, shortened: as §2
[8] = target: T2, Amyloid-beta precursor protein (Homo sapiens, UniProt P05067); assay: Inhibition of human amyloid beta (1 to 42) self-induced aggregation at 25 uM after 24 hrs by Thioflavin T based fluorometric assay relative to control
T2 sequence (P05067 whole entry): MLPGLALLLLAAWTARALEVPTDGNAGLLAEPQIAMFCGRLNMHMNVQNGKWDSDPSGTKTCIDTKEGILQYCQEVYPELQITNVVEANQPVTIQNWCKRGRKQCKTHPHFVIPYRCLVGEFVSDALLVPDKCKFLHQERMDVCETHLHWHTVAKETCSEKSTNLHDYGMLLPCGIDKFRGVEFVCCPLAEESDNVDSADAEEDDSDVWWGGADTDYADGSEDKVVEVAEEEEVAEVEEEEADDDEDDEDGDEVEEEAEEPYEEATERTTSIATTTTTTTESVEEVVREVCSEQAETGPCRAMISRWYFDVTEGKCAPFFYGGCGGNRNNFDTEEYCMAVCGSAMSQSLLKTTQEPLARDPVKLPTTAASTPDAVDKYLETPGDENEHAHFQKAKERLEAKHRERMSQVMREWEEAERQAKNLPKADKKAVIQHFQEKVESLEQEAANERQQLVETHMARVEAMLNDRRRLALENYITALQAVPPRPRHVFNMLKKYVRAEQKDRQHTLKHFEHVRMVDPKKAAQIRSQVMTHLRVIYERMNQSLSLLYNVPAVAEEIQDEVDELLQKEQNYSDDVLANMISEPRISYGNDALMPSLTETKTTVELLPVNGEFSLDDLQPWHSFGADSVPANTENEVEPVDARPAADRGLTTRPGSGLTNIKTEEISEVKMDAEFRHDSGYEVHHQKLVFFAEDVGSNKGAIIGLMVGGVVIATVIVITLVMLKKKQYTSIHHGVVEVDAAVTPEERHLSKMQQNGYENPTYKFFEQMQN
Procedure, shortened: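 Aβ1-42 (25 µM final) incubated with compound (25 µM final) in 50 mM phosphate buffer, pH 7.4, for 24 h at 37 °C under a sealing film. ThT (5 µM) in 50 mM glycine-NaOH, pH 8.5, then added and fluorescence measured. Triplicate; mean ± SD of three independent experiments.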

[9] = Anti-inflammatory activity in […] cells assessed as inhibition of LPS-stimulated NO release at 2.5 uM preincubated for 30 mins followed by LPS stimulation and measured after 24 hrs by Griess reagent based assay relative to control; assay type: functional; conditions: BV-2; procedure, shortened: as §1
[10] = Anti-inflammatory activity in […] cells assessed as inhibition of LPS-stimulated TNFalpha release at 10 uM preincubated for 30 mins followed by LPS stimulation and measured after 24 hrs by ELISA relative to control; assay type: functional; conditions: BV-2
Procedure, shortened: (§3)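 Confluent BV-2 cells in DMEM preincubated 30 min with compound, tested over 0.5–10 µM, then stimulated with LPS (1.0 µg/mL) for 24 h. Released TNF-α measured by ELISA following kit instructions. Triplicate wells; mean ± SD of three independent experiments.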

[11] = Anti-inflammatory activity in […] cells assessed as inhibition of LPS-stimulated TNFalpha release at 2.5 uM preincubated for 30 mins followed by LPS stimulation and measured after 24 hrs by ELISA relative to control; assay type: functional; conditions: BV-2; procedure, shortened: as §3
Acetylcholinesterase [12] = target: Acetylcholinesterase (Homo sapiens, UniProt P22303); assay: Inhibition of acetylcholinesterase (unknown origin)
Chain of Acetylcholinesterase (Homo sapiens, UniProt P22303) (P22303 whole entry): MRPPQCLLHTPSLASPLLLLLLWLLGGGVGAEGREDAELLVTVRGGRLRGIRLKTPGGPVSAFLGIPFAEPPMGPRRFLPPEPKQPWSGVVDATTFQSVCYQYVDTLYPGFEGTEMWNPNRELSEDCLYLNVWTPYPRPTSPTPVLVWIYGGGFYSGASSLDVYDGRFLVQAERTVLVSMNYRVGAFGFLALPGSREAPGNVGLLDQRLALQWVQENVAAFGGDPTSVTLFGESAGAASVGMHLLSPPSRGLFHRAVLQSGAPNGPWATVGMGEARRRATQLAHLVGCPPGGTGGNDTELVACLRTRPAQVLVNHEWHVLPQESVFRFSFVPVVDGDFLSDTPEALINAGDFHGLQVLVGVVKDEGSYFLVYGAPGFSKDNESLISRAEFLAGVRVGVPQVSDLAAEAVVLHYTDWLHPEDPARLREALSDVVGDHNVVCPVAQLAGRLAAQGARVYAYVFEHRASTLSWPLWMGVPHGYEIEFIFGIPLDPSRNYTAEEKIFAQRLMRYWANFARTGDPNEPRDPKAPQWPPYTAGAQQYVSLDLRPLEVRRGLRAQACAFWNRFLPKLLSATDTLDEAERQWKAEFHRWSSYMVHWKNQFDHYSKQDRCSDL

Homo sapiens [13] = species: Homo sapiens; assay: Anti-inflammatory activity in […] cells assessed as inhibition of LPS-stimulated NO release preincubated for 30 mins followed by LPS stimulation and measured after 24 hrs by Griess reagent based assay; assay type: functional, cell-based
[14] = Effect on NO release in […] cells up to 10 uM after 24 hrs by Griess reagent based assay; assay type: ADME, cell-based
Procedure, shortened: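 BV-2 cells in DMEM treated with compound alone, without LPS, up to 10 µM. Nitrite in culture supernatant measured by Griess reagent (A540) against a NaNO2 standard curve. Mean ± SD of three independent experiments.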

[15] = target: T2, Amyloid-beta precursor protein; assay: Disaggregation of self-induced preformed fibrils of human amyloid beta (1 to 42) at 25 uM after 24 hrs by Thioflavin T based fluorometric assay relative to control
Procedure, shortened: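 Aβ1-42 diluted in HEPES buffer (20 mM, pH 6.6, 150 mM NaCl) and pre-aggregated 24 h at 37 °C. Compound (25 µM) then added for another 24 h at 37 °C on a sealed plate. Remaining fibrils read by ThT fluorescence in glycine-NaOH, pH 8.5. Triplicate; three independent experiments.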

[16] = Disaggregation of Cu2+ induced preformed fibrils of human amyloid beta (1 to 42) at 25 uM after 24 hrs by Thioflavin T based fluorometric assay relative to control
Procedure, shortened: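 Aβ1-42 (25 µM) with Cu2+ (25 µM) in HEPES buffer pre-aggregated 24 h at 37 °C. Compound (25 µM) then added for a further 24 h at 37 °C. Fibril content measured by ThT fluorescence (glycine-NaOH, pH 8.5). Triplicate; three independent experiments.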

[17] = target: T2, Amyloid-beta precursor protein; assay: Inhibition of human amyloid beta (1 to 42) self-induced aggregation after 24 hrs by Thioflavin T based fluorometric assay
Procedure, shortened: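 Self-induced Aβ1-42 aggregation (25 µM peptide) in phosphate buffer, pH 7.4, for 24 h at 37 °C with varying compound concentrations. Aggregation read by ThT fluorescence (5 µM ThT, glycine-NaOH pH 8.5).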

[18] = Effective permeability of the compound in PBS/EtOH at 100 ug/ml after 18 hrs by PAMPA; assay type: ADME; conditions: read-out: Peff
[19] = Effect on TNFalpha release in […] cells up to 10 uM after 24 hrs by ELISA; assay type: ADME, cell-based
Procedure, shortened: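 BV-2 cells exposed to compound up to 10 µM with no added LPS. TNF-α in the medium measured by ELISA. Mean ± SD of three independent experiments.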

Homo sapiens [20] = species: Homo sapiens; assay: Anti-inflammatory activity in […] cells assessed as inhibition of LPS-stimulated TNFalpha release at 0.5 uM preincubated for 30 mins followed by LPS stimulation and measured after 24 hrs by ELISA; assay type: functional, cell-based; procedure, shortened: as §3
Homo sapiens [21] = species: Homo sapiens; assay: Anti-inflammatory activity in […] cells assessed as inhibition of LPS-stimulated TNFalpha release preincubated for 30 mins followed by LPS stimulation and measured after 24 hrs by ELISA; assay type: functional, cell-based; procedure, shortened: as §3
Acetylcholinesterase [22] = target: T1, Acetylcholinesterase; assay: Inhibition of rat AChE
Procedure, shortened: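 Ellman assay using 5% rat cortex homogenate, preincubated 5 min with iso-OMPA (4.0 mmol/L) to block BuChE. Acetylthiocholine iodide (1 mmol/L) with inhibitor dilutions in phosphate buffer ([…], pH 7.40), incubated 15 min at 37 °C. Stopped with 0.2% DTNB, absorbance read at 405 nm. IC50 as mean of three independent experiments, each in triplicate.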

O=C(O)c1cc(O)c(C(=O)O)cc1O
IC50 (Butyrylcholinesterase): > 100 µM
Activity [1]: 4.7 equiv
inhibition at 10 µM [2]: 12.5%
Activity [3]: Non-Toxic
inhibition [4]: 8.1%
IC50 (Acetylcholinesterase [5]): > 100 µM
IC50 (Acetylcholinesterase [6]): > 100 µM
Activity [7]: Non-Toxic
inhibition [8]: 4.7%
inhibition at 2.5 µM [9]: 8.3%
inhibition at 10 µM [10]: 18.2%
inhibition at 2.5 µM [11]: 5.9%

O=C(O)c1ccccc1O [SALICYLIC ACID]
IC50 (Acetylcholinesterase [12]): 346 µM

CCN(CCCCCCNC(=O)c1cc(O)c(C(=O)NCCCCCCN(CC)Cc2ccccc2OC)cc1O)Cc1ccccc1OC
inhibition (Homo sapiens [13]): Dose-dependent effect
IC50 (Butyrylcholinesterase): > 100 µM
Activity [1]: 1.43 equiv
inhibition at 10 µM [2]: 63.3%
Activity [3]: Non-Toxic
Activity [14]: Non-Toxic
Activity [15]: 83.8%
inhibition [4]: 89.9%
IC50 (Acetylcholinesterase [5]): 1.68 µM
Activity [16]: 85.3%
IC50 (Acetylcholinesterase [6]): 6.75 µM
IC50 [17]: 3.31 µM
Activity [7]: Non-Toxic
Papp at 18 h, 100 ug/ml [18]: 55.4 nm/s
Activity [19]: Non-Toxic
inhibition [8]: 99.6%
inhibition at 2.5 µM [9]: 33.3%
inhibition at 10 µM [10]: 50.6%
inhibition (Homo sapiens [20]): inactive
inhibition (Homo sapiens [21]): Dose-dependent effect
inhibition at 2.5 µM [11]: 20.6%

CC(C(=O)O)c1ccc(-c2ccccc2)c(F)c1 (stereo not drawn) [FLURBIPROFEN]
inhibition at 10 µM [2]: 23%
Activity [3]: Non-Toxic
Activity [7]: Non-Toxic
inhibition at 2.5 µM [9]: 11.8%
inhibition at 10 µM [10]: 30.3%
inhibition at 2.5 µM [11]: 9.6%

CCN(CCCNC(=O)c1cc(O)c(C(=O)NCCCN(CC)Cc2ccccc2OC)cc1O)Cc1ccccc1OC
inhibition (Homo sapiens [13]): Dose-dependent effect
IC50 (Butyrylcholinesterase): > 100 µM
Activity [1]: 1.1 equiv
inhibition at 10 µM [2]: 50.8%
Activity [3]: Non-Toxic
Activity [14]: Non-Toxic
Activity [15]: 77.3%
inhibition [4]: 88.8%
IC50 (Acetylcholinesterase [5]): 0.67 µM
Activity [16]: 73.1%
IC50 (Acetylcholinesterase [6]): 11.4 µM
IC50 [17]: 2.41 µM
Activity [7]: Non-Toxic
Papp at 18 h, 100 ug/ml [18]: 42.3 nm/s
Activity [19]: Non-Toxic
inhibition [8]: 98.2%
inhibition at 2.5 µM [9]: 35%
inhibition at 10 µM [10]: 41.1%
inhibition (Homo sapiens [20]): inactive
inhibition (Homo sapiens [21]): Dose-dependent effect
inhibition at 2.5 µM [11]: 28.2%

COc1ccccc1CN(C)CCCCNC(=O)c1cc(O)c(C(=O)NCCCCN(C)Cc2ccccc2OC)cc1O
inhibition (Homo sapiens [13]): Dose-dependent effect
IC50 (Butyrylcholinesterase): 19.2 µM
Activity [1]: 0.64 equiv
inhibition at 10 µM [2]: 57.5%
Activity [3]: Non-Toxic
Activity [14]: Non-Toxic
Activity [15]: 80.3%
inhibition [4]: 65.4%
IC50 (Acetylcholinesterase [5]): 7.37 µM
Activity [16]: 76.3%
IC50 (Acetylcholinesterase [6]): 5.87 µM
IC50 [17]: 3.45 µM
Activity [7]: Non-Toxic
Activity [19]: Non-Toxic
inhibition [8]: 98.6%
inhibition at 2.5 µM [9]: 36.7%
inhibition at 10 µM [10]: 59.4%
inhibition (Homo sapiens [20]): inactive
inhibition (Homo sapiens [21]): Dose-dependent effect
inhibition at 2.5 µM [11]: 32.9%

CCN(CCCCCCNC1=CC(=O)C(NCCCCCCN(CC)Cc2ccccc2OC)=CC1=O)Cc1ccccc1OC [MEMOQUIN]
IC50 (Acetylcholinesterase [22]): 0.00155 µM
Activity [1]: 0.77 equiv
